Activity calls are given as the source filed them. The calls are words filed in the database; no cut-off is given here.
Tests used:
[1] = target: T1, Fatty-acid amide hydrolase 1 (Rattus norvegicus, UniProt P97612); assay: Inhibition of Wistar rat brain FAAH assessed as [3H]arachidonoylethanolamide hydrolysis
T1 sequence (P97612 whole entry): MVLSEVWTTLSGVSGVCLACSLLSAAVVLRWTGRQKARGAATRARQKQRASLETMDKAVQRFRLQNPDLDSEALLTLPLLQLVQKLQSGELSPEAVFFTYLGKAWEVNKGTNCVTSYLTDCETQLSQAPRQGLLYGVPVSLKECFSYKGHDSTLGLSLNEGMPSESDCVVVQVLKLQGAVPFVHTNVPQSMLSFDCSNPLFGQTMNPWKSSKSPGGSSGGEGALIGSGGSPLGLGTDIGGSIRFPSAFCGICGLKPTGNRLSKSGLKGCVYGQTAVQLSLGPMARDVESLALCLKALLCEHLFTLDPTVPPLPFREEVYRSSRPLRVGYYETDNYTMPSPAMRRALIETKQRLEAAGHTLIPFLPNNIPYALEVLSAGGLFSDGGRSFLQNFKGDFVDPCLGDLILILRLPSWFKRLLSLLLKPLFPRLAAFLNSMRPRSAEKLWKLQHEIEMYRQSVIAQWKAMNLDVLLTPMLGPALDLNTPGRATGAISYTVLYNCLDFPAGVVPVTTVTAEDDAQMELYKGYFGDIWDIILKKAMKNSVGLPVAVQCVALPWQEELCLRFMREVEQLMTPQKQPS

Monoglyceride lipase = target: T2, Monoglyceride lipase (Homo sapiens, UniProt Q99685); assay: Inhibition of human recombinant MGL
T2 sequence (Q99685 whole entry): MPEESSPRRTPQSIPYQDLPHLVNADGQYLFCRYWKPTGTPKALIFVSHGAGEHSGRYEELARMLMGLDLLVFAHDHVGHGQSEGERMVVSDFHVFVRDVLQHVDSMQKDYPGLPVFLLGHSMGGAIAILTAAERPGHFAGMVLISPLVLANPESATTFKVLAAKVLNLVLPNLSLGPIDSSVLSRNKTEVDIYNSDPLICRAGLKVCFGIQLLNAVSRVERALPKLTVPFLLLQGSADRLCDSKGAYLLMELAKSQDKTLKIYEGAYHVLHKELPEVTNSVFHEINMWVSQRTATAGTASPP

[2] = target: T3, Monoglyceride lipase (Homo sapiens) (UniProt Q99685); assay: Inhibition of human recombinant MGL at 100 uM
T3 sequence (whole entry): T2 sequence (Q99685 whole entry)
How it was run: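 Human recombinant MGL as enzyme source with 2-AG as substrate. Single-concentration screen at 100 µM, expressed as percent inhibition. Mean of two independent experiments, each performed in duplicate.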

[3] = target: T3, Monoglyceride lipase (Homo sapiens); assay: Inhibition of human recombinant MGL assessed as residual enzyme activity at 1 mM

Row | Compound | IC50 [1] | IC50 (Monoglyceride lipase) | inhibition [2] | Activity [2] | Activity [3]
1 | OB(O)c1cc2ccccc2s1 | 0.15 µM | 32 µM | – | – | –
2 | COc1ccccc1B(O)O | 13 µM | – | 11% | – | –
3 | N#Cc1cccc(B(O)O)c1 | 1.6 µM | – | 21% | – | –
4 | OB(O)c1ccccc1C(F)(F)F | 68 µM | – | 20% | – | –
5 | OB(O)c1cccc(C(F)(F)F)c1 | 0.08 µM | 38 µM | – | – | –
6 | CCCCCCCCCc1ccc(B(O)O)cc1 | 0.0091 µM | 7.9 µM | – | – | –
7 | OB(O)c1ccc(-c2ccccc2)cc1 [BIPHENYLBORONIC ACID] | 0.021 µM | – | – | – | –
8 | OB(O)c1ccccc1 [PHENYLBORONIC ACID] | 2.6 µM | – | – | inactive | –
9 | COc1cccc(B(O)O)c1 | – | – | 7% | – | –
10 | OB(O)c1ccc(F)cc1 | 1.5 µM | – | 3% | – | –
11 | COc1ccc(B(O)O)cc1 | 2 µM | – | 11% | – | –
12 | OB(O)c1ccc(F)nc1 | 10 µM | – | 2% | – | –
13 | N#Cc1ccc(B(O)O)cc1 | 0.29 µM | – | 36% | – | –
14 | OB(O)c1ccc(C(F)(F)F)cc1 | 0.036 µM | – | – | – | –
15 | OB(O)/C=C/c1ccc(-c2ccccc2)cc1 | 0.014 µM | – | – | – | –
16 | OB(O)c1cccc(-c2ccccc2)c1 | 0.13 µM | – | – | – | –
17 | OB(O)c1ccccc1-c1ccccc1 | 110 µM | – | 2% | – | –
18 | O=[N+]([O-])c1ccc(B(O)O)cc1 | 0.21 µM | – | 43% | – | –
19 | OB(O)c1ccccc1F | 0.71 µM | – | 13% | – | –
20 | CCOC(=O)c1cccc(B(O)O)c1 | 0.12 µM | – | 34% | – | –
21 | OB(O)c1cc2ccccc2o1 | 0.33 µM | 100 µM | – | – | 8.4%

Source: ChEMBL document CHEMBL1140204, “Discovery of boronic acids as novel and potent inhibitors of fatty acid amide hydrolase” (J Med Chem, 2008)
